According to article PMC2900633 (Bioorganic & medicinal chemistry, 2008):

Legend:
[1] = system: Jurkat, PC3 and LNCaP cells; experiment: MTT assay, statements over all three cell lines; type: cell-based
LNCaP cells = experiment: MTT assay, LNCaP cells; type: cell-based; conditions: 24 h, ±10 μM
PC3 cells = experiment: Endogenous PS exposure, Annexin V-FITC flow cytometry; type: cell-based; conditions: scramblase 100 μM, 37°C, 2 hours, background value 2 %
Method in brief: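 PC3 cells were grown in Ham's F-12K with 10% FBS at 37°C, 5% CO2. At 90% confluency they were PBS-washed, trypsinised and resuspended in TES buffer at 1 × 10^5 cells/mL. Test compound (100 μM, from DMSO stock) was added for 2 h at 37°C. Cells were then stained in binding buffer with Annexin V-FITC plus 7AAD (500 ng/mL) for 15 min at 37°C. Flow cytometry excluded 7AAD-positive cells. Three independent experiments were run.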

erythrocytes = conditions: raised from 1 %, previous work, ref 8f; cited from earlier work

Cc1ccc(S(=O)(=O)NCCN(CCNC(=O)[C@H](N)Cc2ccccc2)CCNS(=O)(=O)c2ccc(C)cc2)cc1.Cl [scramblase 15]
LD50 (effect on mitochondrial reductase activity) [1]: > 15 µM
LD50, LNCaP cells (LNCaP cells): 40 µM

Cc1ccc(S(=O)(=O)NCCN(CCNC(=S)Nc2ccc(Cl)cc2)CCNS(=O)(=O)c2ccc(C)cc2)cc1 [scramblase 14]
LD50 (effect on mitochondrial reductase activity) [1]: > 15 µM
LD50, LNCaP cells (LNCaP cells): 15 µM

Cc1ccc(S(=O)(=O)NCCN(CCNC(=O)Nc2ccc(C(F)(F)F)cc2)CCNS(=O)(=O)c2ccc(C)cc2)cc1 [scramblase 5]
fraction of Annexin-stained cells (PC3 cells): 10%

Cc1ccc(S(=O)(=O)NCCN(CCNC(=O)Nc2ccc([N+](=O)[O-])cc2)CCNS(=O)(=O)c2ccc(C)cc2)cc1 [scramblase 2]
fraction of Annexin-stained cells, erythrocytes (erythrocytes): 34%
fraction of Annexin-stained cells (PC3 cells): < 5%

Cc1ccc(S(=O)(=O)NCCN(CCNCc2ccccc2)CCNS(=O)(=O)c2ccc(C)cc2)cc1 [scramblase 16]
LD50 (effect on mitochondrial reductase activity) [1]: > 15 µM
LD50, LNCaP cells (LNCaP cells): 40 µM

Cc1ccc(S(=O)(=O)NCCN(CCNC(=O)Nc2ccc(C(C)C)cc2)CCNS(=O)(=O)c2ccc(C)cc2)cc1 [scramblase 9]
fraction of Annexin-stained cells (PC3 cells): < 5%
